Measurements taken from ChEMBL document CHEMBL3102769, “Synthesis, docking simulation, biological evaluations and 3D-QSAR study of 5-Aryl-6-(4-methylsulfonyl)-3-(metylthio)-1,2,4-triazine as selective cyclooxygenase-2 inhibitors” (Bioorg Med Chem, 2014).

Key:
Rattus norvegicus [1] = assay: Antiinflammatory activity in Wistar rat assessed as change in carrageenan-induced hind paw thickness at 6 mg/kg, ip administered 30 mins prior to carrageenan-challenge measured after 1 hr (reference value: 1.84 +/- 0.41 mm); format: functional; conditions: route intraperitoneal
[2] = target: T1, Prostaglandin G/H synthase 1 (Ovis aries, UniProt P05979); assay: Inhibition of ovine COX1 using arachidonic acid as substrate by chemiluminescence assay
T1 sequence (P05979 whole entry): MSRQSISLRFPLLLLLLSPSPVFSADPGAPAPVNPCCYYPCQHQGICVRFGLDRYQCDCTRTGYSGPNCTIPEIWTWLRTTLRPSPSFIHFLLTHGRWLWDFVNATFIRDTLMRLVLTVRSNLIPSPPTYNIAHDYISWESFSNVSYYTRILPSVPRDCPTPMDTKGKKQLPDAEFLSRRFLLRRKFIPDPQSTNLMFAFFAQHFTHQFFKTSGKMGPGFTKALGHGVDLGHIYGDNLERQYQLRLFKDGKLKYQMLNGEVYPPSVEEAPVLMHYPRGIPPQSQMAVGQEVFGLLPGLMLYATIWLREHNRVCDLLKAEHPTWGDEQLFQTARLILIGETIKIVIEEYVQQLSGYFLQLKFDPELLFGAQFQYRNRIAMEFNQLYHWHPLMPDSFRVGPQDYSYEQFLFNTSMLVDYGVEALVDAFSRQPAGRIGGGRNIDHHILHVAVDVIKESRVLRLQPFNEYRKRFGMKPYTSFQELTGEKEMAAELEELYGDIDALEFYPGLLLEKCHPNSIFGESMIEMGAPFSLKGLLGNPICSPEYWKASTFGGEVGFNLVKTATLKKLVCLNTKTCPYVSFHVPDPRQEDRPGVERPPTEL
Procedure, shortened: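 Ovine COX-1 chemiluminescent inhibitor screening kit: heme-catalyzed hydroperoxidase activity generates luminescence with a cyclic naphthalene hydrazide and arachidonic acid substrate. Luminescence serves as the index of catalytic activity. IC50 is the concentration giving 50% inhibition of enzyme activity.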

Rattus norvegicus [3] = assay: Antiinflammatory activity in Wistar rat assessed as change in carrageenan-induced hind paw thickness at 3 mg/kg, ip administered 30 mins prior to carrageenan-challenge measured after 1 hr (reference value: 1.84 +/- 0.41 mm); format: functional; conditions: route intraperitoneal
Rattus norvegicus [4] = assay: Antiinflammatory activity in Wistar rat assessed as change in carrageenan-induced hind paw thickness at 3 mg/kg, ip administered 30 mins prior to carrageenan-challenge measured after 2 hrs (reference value: 1.86 +/- 0.38 mm); format: functional; conditions: route intraperitoneal
Mus musculus [5] = assay: Antinociceptive activity in Swiss albino mouse assessed as licking time in secondary inflammatory period at 6 mg/kg, ip administered 30 mins prior to formalin-challenge (reference value: 217 +/- 68.5 seconds); format: functional; conditions: route intraperitoneal
Mus musculus [6] = assay: Antinociceptive activity in Swiss albino mouse assessed as licking time in primary neurogenic period at 6 mg/kg, ip administered 30 mins prior to formalin-challenge (reference value: 80 +/- 19 seconds); format: functional; conditions: route intraperitoneal
Mus musculus [7] = assay: Antinociceptive activity in Swiss albino mouse assessed as licking time in primary neurogenic period at 3 mg/kg, ip administered 30 mins prior to formalin-challenge (reference value: 80 +/- 19 seconds); format: functional; conditions: route intraperitoneal
Mus musculus [8] = assay: Antinociceptive activity in Swiss albino mouse assessed as licking time in secondary inflammatory period at 3 mg/kg, ip administered 30 mins prior to formalin-challenge (reference value: 217 +/- 68.5 seconds); format: functional; conditions: route intraperitoneal
Rattus norvegicus [9] = assay: Antiinflammatory activity in Wistar rat assessed as change in carrageenan-induced hind paw thickness at 6 mg/kg, ip administered 30 mins prior to carrageenan-challenge measured after 2 hrs (reference value: 1.86 +/- 0.38 mm); format: functional; conditions: route intraperitoneal
Rattus norvegicus [10] = assay: Antiinflammatory activity in Wistar rat assessed as change in carrageenan-induced hind paw thickness at 3 mg/kg, ip administered 30 mins prior to carrageenan-challenge measured after 3 hrs (reference value: 1.78 +/- 0.39 mm); format: functional; conditions: route intraperitoneal
Rattus norvegicus [11] = assay: Antiinflammatory activity in Wistar rat assessed as change in carrageenan-induced hind paw thickness at 6 mg/kg, ip administered 30 mins prior to carrageenan-challenge measured after 3 hrs (reference value: 1.78 +/- 0.39 mm); format: functional; conditions: route intraperitoneal
Mus musculus [12] = assay: Antinociceptive activity in Swiss albino mouse assessed as licking time in primary neurogenic period at 5 mg/kg, ip administered 30 mins prior to formalin-challenge (reference value: 80 +/- 19 seconds); format: functional; conditions: route intraperitoneal
Rattus norvegicus [13] = assay: Antiinflammatory activity in Wistar rat assessed as change in carrageenan-induced hind paw thickness at 5 mg/kg, ip administered 30 mins prior to carrageenan-challenge measured after 2 hrs (reference value: 1.86 +/- 0.38 mm); format: functional; conditions: route intraperitoneal
Rattus norvegicus [14] = assay: Antiinflammatory activity in Wistar rat assessed as change in carrageenan-induced hind paw thickness at 5 mg/kg, ip administered 30 mins prior to carrageenan-challenge measured after 1 hr (reference value: 1.84 +/- 0.41 mm); format: functional; conditions: route intraperitoneal
Mus musculus [15] = assay: Antinociceptive activity in Swiss albino mouse assessed as licking time in secondary inflammatory period at 5 mg/kg, ip administered 30 mins prior to formalin-challenge (reference value: 217 +/- 68.5 seconds); format: functional; conditions: route intraperitoneal
Rattus norvegicus [16] = assay: Antiinflammatory activity in Wistar rat assessed as change in carrageenan-induced hind paw thickness at 5 mg/kg, ip administered 30 mins prior to carrageenan-challenge measured after 3 hrs (reference value: 1.78 +/- 0.39 mm); format: functional; conditions: route intraperitoneal

| SMILES | Activity (Rattus norvegicus [1]) [mm] | IC50 [2] [µM] | Activity (Rattus norvegicus [3]) [mm] | Activity (Rattus norvegicus [4]) [mm] | Time (Mus musculus [5]) [s] | Time (Mus musculus [6]) [s] | Time (Mus musculus [7]) [s] | Time (Mus musculus [8]) [s] | Activity (Rattus norvegicus [9]) [mm] | Activity (Rattus norvegicus [10]) [mm] | Activity (Rattus norvegicus [11]) [mm] | Time (Mus musculus [12]) [s] | Activity (Rattus norvegicus [13]) [mm] | Activity (Rattus norvegicus [14]) [mm] | Time (Mus musculus [15]) [s] | Activity (Rattus norvegicus [16]) [mm] |
| --- | --- | --- | --- | --- | --- | --- | --- | --- | --- | --- | --- | --- | --- | --- | --- | --- |
| COc1ccc(-c2nc(SC)nnc2-c2ccc(S(C)(=O)=O)cc2)cc1 | 0.58 | 50.1 | 0.96 | 0.72 | 118 | 49 | 46 | 227 | 0.43 | 0.64 | 0.3 |  |  |  |  |  |
| CSc1nnc(-c2ccc(S(C)(=O)=O)cc2)c(-c2ccc(Cl)cc2)n1 | 0.89 | 39.5 | 1 | 0.71 | 140 | 37 | 30 | 85 | 0.58 | 0.54 | 0.41 |  |  |  |  |  |
| COc1ccc2c(c1)c(CC(=O)O)c(C)n2C(=O)c1ccc(Cl)cc1 [INDOMETHACIN] |  |  |  |  |  |  |  |  |  |  |  | 45 | 0.81 | 1.05 | 127 | 0.57 |
| CSc1nnc(-c2ccc(S(C)(=O)=O)cc2)c(-c2ccc(F)cc2)n1 | 0.75 | 51.6 | 1.24 | 1.16 | 152 | 34 | 52 | 127 | 0.56 | 0.97 | 0.34 |  |  |  |  |  |
| CSc1nnc(-c2ccc(S(C)(=O)=O)cc2)c(-c2ccc(C)cc2)n1 | 0.98 | 52.4 | 0.87 | 0.68 | 139 | 61 | 49 | 175 | 0.8 | 0.55 | 0.67 |  |  |  |  |  |
| CSc1nnc(-c2ccc(S(C)(=O)=O)cc2)c(-c2ccccc2)n1 | 1.09 | 54.4 | 1.45 | 1.77 | 155 | 58 | 57 | 133 | 0.94 | 1.19 | 0.83 |  |  |  |  |  |
